Laboratory results taken from ChEMBL document CHEMBL4145447, “4-arylamidobenzyl substituted 5-bromomethylene-2(5H)-furanones for chronic bacterial infection” (Eur J Med Chem, 2018).
Active and inactive are the calls of the source. The rule behind the calls is not given here.

Target: T1, Anthranilate--CoA ligase (Pseudomonas aeruginosa (strain ATCC 15692 / DSM 22644 / CIP 104116 /JCM 14847 / LMG 12228 / 1C / PRS 101 / PAO1)) (UniProt Q9I4X3)
T1 sequence (whole entry): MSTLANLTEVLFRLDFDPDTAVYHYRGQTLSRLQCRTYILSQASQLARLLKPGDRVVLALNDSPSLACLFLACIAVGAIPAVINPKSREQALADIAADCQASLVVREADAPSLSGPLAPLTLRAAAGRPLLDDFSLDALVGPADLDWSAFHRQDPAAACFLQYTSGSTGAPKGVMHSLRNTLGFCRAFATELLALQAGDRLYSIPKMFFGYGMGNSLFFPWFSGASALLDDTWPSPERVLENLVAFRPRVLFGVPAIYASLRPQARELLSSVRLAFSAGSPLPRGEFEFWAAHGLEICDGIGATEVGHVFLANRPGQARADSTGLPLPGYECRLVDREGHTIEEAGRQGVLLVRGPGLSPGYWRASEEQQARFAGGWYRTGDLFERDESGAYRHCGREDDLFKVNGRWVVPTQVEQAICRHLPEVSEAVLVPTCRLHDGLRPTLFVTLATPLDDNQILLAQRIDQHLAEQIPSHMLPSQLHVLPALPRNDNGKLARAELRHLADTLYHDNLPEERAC
Test: Inhibition of Pseudomonas aeruginosa PAO1 GFP-fused quorum sensing pqsA at 5 to 100 uM measured every 15 mins up to 12 hrs by GFP reporter gene assay
Procedure, shortened: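 GFP reporter strains of P. aeruginosa PAO1 (lasB-, rhlA- or pqsA-promoter fused to unstable gfp(ASV)) grown overnight in LB at 37 °C, 200 rpm, 18 h, then diluted 1:100. Culture mixed 1:1 with compound diluted in LB from 10 mM DMSO stock (0.1% DMSO final). Fluorescence (ex 485/em 528 nm) read every 15 min at 37 °C for ≥12 h.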

inhibition: inactive
Compound: O=C(C=Cc1ccccc1)Nc1ccc(CC2=CC(=O)O/C2=C/Br)cc1
